Results as given in ChEMBL document CHEMBL1141164, “Design and synthesis of a series of melamine-based nitroheterocycles with activity against Trypanosomatid parasites” (J Med Chem, 2005).
Values joined by “and” are separate entries in the source; they are usually repeats but may differ in a detail not shown here. Equal entries are not always repeated.

Tests used:
[1] = test system: Trypanosoma brucei rhodesiense; test: Inhibitory concentration in vitro against blood stream Trypanosoma brucei rhodesiense incubated for 72 hr at 37 degree C; format: functional, organism-based
Procedure, shortened: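 T. b. rhodesiense STIB900 trypomastigotes, a 1982 human isolate from Tanzania, grown in minimum essential medium with 2-mercaptoethanol and 15% heat-inactivated horse serum. Drug dilutions 90 to 0.123 μg/mL, 72 h at 37 °C, 5% CO2.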

[2] = test system: Trypanosoma brucei brucei; test: In vitro inhibitory concentration against blood stream Trypanosoma brucei brucei AT1 wild type incubated for 72 h at 37 degree C; format: functional, organism-based
Procedure, shortened: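 Wild-type T. b. brucei trypomastigotes, tested alongside the P2 knockout (TbAT1-/-). Alamar Blue viability assay used to derive IC50 values.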

[3] = test system: Trypanosoma cruzi; test: In vitro inhibitory concentration against intracellular amastigotes of Trypanosoma cruzi in rat skeletal myoblasts incubated for 37 degree C for 4 days; format: functional, organism-based; conditions: 96 h
Procedure, shortened: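 L-6 myoblasts seeded at 2000 cells/well in RPMI 1640 with 10% FBS and 2 mM L-glutamine. After 24 h, 5000 T. cruzi Tulahuen C2C4 (LacZ) trypomastigotes added with serial drug dilution. Incubated 4 days at 37 °C in 5% CO2, then CPRG/Nonidet added.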

[4] = target: T1, Nucleoside transporter 2 (Trypanosoma brucei brucei) (UniProt Q9U763); test: In vitro inhibitory concentration against P2 aminopurine transporter of Trypanosoma brucei brucei 427 adenosine (0.5 uM) uptake in presence of 1 mM inosine
T1 sequence (whole entry): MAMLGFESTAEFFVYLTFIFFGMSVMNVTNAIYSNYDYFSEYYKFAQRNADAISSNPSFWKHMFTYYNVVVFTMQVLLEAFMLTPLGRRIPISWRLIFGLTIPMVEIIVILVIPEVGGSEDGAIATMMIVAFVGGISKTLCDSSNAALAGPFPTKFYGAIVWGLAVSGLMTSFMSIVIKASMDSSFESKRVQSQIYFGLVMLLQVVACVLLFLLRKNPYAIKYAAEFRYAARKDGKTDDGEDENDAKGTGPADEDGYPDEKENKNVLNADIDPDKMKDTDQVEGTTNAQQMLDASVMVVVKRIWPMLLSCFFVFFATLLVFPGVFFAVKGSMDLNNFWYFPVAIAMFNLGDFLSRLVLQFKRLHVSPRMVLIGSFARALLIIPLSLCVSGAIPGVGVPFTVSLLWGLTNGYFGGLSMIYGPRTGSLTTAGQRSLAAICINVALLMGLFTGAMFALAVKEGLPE
Procedure, shortened: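 Blood-purified T. b. brucei 427 held on ice in Carter's buffered saline. Uptake of radiolabeled adenosine fixed at 0.5 μM via P2, measured with 1 mM inosine present to block P1, by centrifugation through oil over a range of inhibitor concentrations. IC50 obtained by plotting inhibition against inhibitor concentration.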

[5] = test system: Trypanosoma brucei brucei; test: In vitro inhibitory concentration against blood stream Trypanosoma brucei brucei AT1 knockout mutant with a non functional P2 transporter incubated for 72 h at 37 degree C; format: organism-based
Procedure, shortened: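 Bloodstream T. b. brucei trypomastigotes, wild type or P2 transporter knockout (TbAT1-/-), were tested side by side. Viability was read by Alamar Blue fluorescence and IC50 values were determined.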

[6] = test system: L6; test: Concentration causing cytotoxicity to 50% of L-6 rat skeletal myoblasts; format: functional, cell-based
Procedure, shortened: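 L-6 rat skeletal myoblasts run in the same Alamar Blue assay as the trypanosome screen. Serial dilutions spanning 90 to 0.123 μg/mL, 72 h at 37 °C under 5% CO2, then Alamar Blue for a further 2–4 h. Fluorescence read at ex 536/em 588 nm and expressed as % of control to give IC50.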

[7] = test system: Leishmania donovani; test: Inhibitory concentration in vitro against intracellular amastigotes of Leishmania donovani in mouse peritoneal macrophages incubated for 96 hr at […]; tox is toxic to macrophages
[8] = test system: Mus musculus; test: In vivo antitrypanosomal activity at a dose of 4*1 mg/kg, i.p., in mice infected with Trypanosoma brucei brucei STIB 795 strain; 2/4; format: functional
[9] = test system: Mus musculus; test: In vivo antitrypanosomal activity at a dose of 4*8 mg/kg, i.p., in mice infected with Trypanosoma brucei rhodesiense STIB 900 strain, measured as cured/infected; 4/4; format: functional
[10] = test system: Mus musculus; test: In vivo antitrypanosomal activity at a dose of 4*1 mg/kg, i.p., in mice infected with Trypanosoma brucei rhodesiense STIB 900 strain, measured as cured/infected; 0/4; format: functional
[11] = test system: Leishmania donovani; test: Inhibitory concentration in vitro against intracellular amastigotes of Leishmania donovani in mouse peritoneal macrophages incubated for 96 hr at 27 degree C
[12] = test system: Mus musculus; test: In vivo antitrypanosomal activity at a dose of 4*1 mg/kg, i.p., in mice infected with Trypanosoma brucei brucei STIB 795 strain, measured as survival days (control 7 days); format: functional
[13] = test system: Mus musculus; test: In vivo antitrypanosomal activity at a dose of 4*1 mg/kg, i.p., in mice infected with Trypanosoma brucei rhodesiense STIB 900 strain, measured as survival days (control 7 days); ND is not determined; format: functional
[14] = test system: Mus musculus; test: In vivo antitrypanosomal activity at a dose of 4*8 mg/kg, i.p., in mice infected with Trypanosoma brucei rhodesiense STIB 900 strain, measured as survival days (control 7 days); ND is not determined; format: functional
[15] = test system: Trypanosoma brucei; test: Inhibitory concentration against RAD51-/- mutant Trypanosoma brucei
[16] = test system: Trypanosoma brucei; test: Inhibitory concentration against wild-type (427) Trypanosoma brucei; format: functional, organism-based
[17] = test system: Trypanosoma cruzi; test: In vivo percent inhibition of compound at a dose of 45 mg/kg, p.o., for 5 doses in rodent model with Trypanosoma cruzi [ND = not determined]; conditions: po
[18] = test system: Trypanosoma cruzi; test: In vivo activity at a dose of 45 mg/kg, p.o., for 5 doses in rodent model with Trypanosoma cruzi, measured as survival days (control 13 days); conditions: route oral
[19] = test system: Trypanosoma cruzi; test: In vivo activity at a dose of 50 mg/kg, i.p., for 5 doses in mice infected with Trypanosoma cruzi, measured as survival days (control 13 days)
[20] = test system: Mus musculus; test: In vivo antitrypanosomal activity at a dose of 4*20 mg/kg, i.p., in mice infected with Trypanosoma brucei brucei STIB 795 strain, measured as survival days (control 7 days); format: functional
[21] = test system: Mus musculus; test: In vivo antitrypanosomal activity at a dose of 4*20 mg/kg, i.p., in mice infected with Trypanosoma brucei brucei STIB 795 strain; 4/4; format: functional
[22] = test system: Mus musculus; test: In vivo antitrypanosomal activity at a dose of 4*20 mg/kg, i.p., in mice infected with Trypanosoma brucei rhodesiense STIB 900 strain; 2/4; format: functional
[23] = test system: Mus musculus; test: In vivo antitrypanosomal activity at a dose of 4*20 mg/kg, i.p., in mice infected with Trypanosoma brucei rhodesiense STIB 900 strain, measured as survival days (control 7 days); format: functional
[24] = test system: Trypanosoma cruzi; test: In vivo activity at a dose of 50 mg/kg, i.p., for 5 doses in mice infected with Trypanosoma cruzi, measured as survival days (control 13 days); conditions: ip, 312 h
[25] = test system: Mus musculus; test: In vivo antitrypanosomal activity at a dose of 4*20 mg/kg, i.p., in mice infected with Trypanosoma brucei rhodesiense STIB 900 strain, measured as survival days (control 7 days); ND is not determined; format: functional
[26] = test system: Mus musculus; test: In vivo antitrypanosomal activity at a dose of 4*5 mg/kg, i.p., in mice infected with Trypanosoma brucei brucei STIB 795 strain, measured as survival days (control 7 days); format: functional
[27] = test system: Mus musculus; test: In vivo antitrypanosomal activity at a dose of 4*5 mg/kg, i.p., in mice infected with Trypanosoma brucei brucei STIB 795 strain; 4/4; format: functional
[28] = test system: Mus musculus; test: In vivo antitrypanosomal activity at a dose of 4*20 mg/kg, i.p., in mice infected with Trypanosoma brucei rhodesiense STIB 900 strain, measured as cured/infected; 0/4; format: functional
[29] = test system: Mus musculus; test: In vivo antitrypanosomal activity at a dose of 4*20 mg/kg, i.p., in mice infected with Trypanosoma brucei brucei STIB 795 strain; 0/4; format: functional
[30] = test system: Mus musculus; test: In vivo antitrypanosomal activity at a dose of 4*20 mg/kg, i.p., in mice infected with Trypanosoma brucei rhodesiense STIB 900 strain, measured as survival days (control 6.5 days); format: functional
[31] = test system: Mus musculus; test: In vivo antitrypanosomal activity at a dose of 4*20 mg/kg, i.p., in mice infected with Trypanosoma brucei rhodesiense STIB 900 strain; 1/4; format: functional
[32] = test system: Trypanosoma cruzi; test: In vivo activity at a dose of 25 mg/kg, i.p., for 5 doses in rodent model with Trypanosoma cruzi, measured as survival days (control 13 days); conditions: route intraperitoneal
[33] = test system: Mus musculus; test: In vivo antitrypanosomal activity at a dose of 4*20 mg/kg, i.p., in mice infected with Trypanosoma brucei rhodesiense STIB 900 strain; 0/4; format: functional
[34] = test system: Trypanosoma cruzi; test: In vivo activity at a dose of 15 mg/kg, i.p., for 5 doses in rodent model with Trypanosoma cruzi, measured as survival days (control 13 days); conditions: route intraperitoneal

SMILES | IC50 [1] [µM] | IC50 [2] [µM] | IC50 [3] [µM] | IC50 [4] [µM] | IC50 [5] [µM] | IC50 [6] [µM] | IC50 [7] | other results
Nc1nc(N)nc(N/N=C/c2ccccc2[N+](=O)[O-])n1 | 36.5 | > 75 | 328 |  |  |  |  | 
Nc1nc(N)nc(N/N=C/c2ccc([N+](=O)[O-])cc2)n1 | 29.9 | > 75 | 91.5 |  |  |  |  | 
Nc1nc(N)nc(N/N=C/c2ccc([N+](=O)[O-])s2)n1 | 0.24 | 0.85 | 2.6 | 1.9 | 1.52 | 11.8 | Toxic | 
Nc1nc(N)nc(Nc2ccc([As]3SCC(CO)S3)cc2)n1 (stereo not given) [MELARSOPROL] | 0.006 | 0.053 | 0.006 | 1.2 | 0.12 |  |  | Cured/Infected [8]: 2; Cured/Infected [9]: 4; Cured/Infected [10]: 0; IC50 [11]: 7.8 µM; Survival [12]: >60 days; Survival [13]: 21.25 days; Survival [14]: >60 days
CC1CS(=O)(=O)CCN1/N=C/c1ccc([N+](=O)[O-])o1 (stereo not given) [NIFURTIMOX] | 1.5 | 5.6 | 1.5 |  |  | 68 |  | IC50 [11]: 68 µM; IC50 [15]: 4.3 µM; IC50 [16]: 4.1 µM and 11.4 µM
Nc1nc(N)nc(N/N=C/c2cccs2)n1 | 10.2 | 89 | 85.8 | 4.9 | 170 | 78.2 | Toxic | 
O=C(Cn1ccnc1[N+](=O)[O-])NCc1ccccc1 [BENZNIDAZOLE] |  |  |  |  |  |  |  | inhibition in vivo at 45 mg/kg [17]: 100%; Survival [18]: >30 days; IC50 [15]: 114 µM; IC50 ([16]; Trypanosoma brucei): 116 µM
CNc1nc(N)nc(N/N=C/c2ccc([N+](=O)[O-])o2)n1 | 0.018 | 0.13 | 0.39 |  | 0.06 | 48.9 |  | Survival [19]: 13 days; Survival [20]: >60 days; Cured/Infected [21]: 4; Cured/Infected [22]: 2; IC50 [11]: 0.75 µM; Survival [23]: >38.5 days; IC50 [15]: 0.07 µM; inhibition in vivo at 50 mg/kg [24]: 27.8%; IC50 [16]: 0.08 µM; IC50 ([16]; Trypanosoma brucei): 0.08 µM
N#Cc1ccc(/C=N/Nc2nc(N)nc(N)n2)o1 | 46.3 |  | 122 |  |  |  |  | 
N=C(N)c1ccc(OCCCCCOc2ccc(C(=N)N)cc2)cc1 [PENTAMIDINE] |  |  |  |  |  |  |  | Survival [25]: 42.75 days; Survival [26]: >60 days; Cured/Infected [27]: 4; Cured/Infected [28]: 0
NNc1nc(N)nc(N)n1 |  | > 200 |  | 11.9 | > 200 |  |  | 
CNc1nc(NC)nc(N/N=C/c2ccc([N+](=O)[O-])o2)n1 | 0.01 |  | 0.24 |  |  | 44.1 |  | Survival [20]: 5.25 days; IC50 [11]: 3.14 µM; Cured/Infected [29]: 0
O=[N+]([O-])c1ccc(/C=N/O)o1 [NIFUROXIME] | 0.68 | 1.18 |  | 300 | 1.26 | 40 | Toxic | 
Nc1nc(N)nc(N/N=C/c2ccc([N+](=O)[O-])o2)n1 | 0.025 | 0.23 | 2.1 | 22.9 | 0.38 | 183 |  | Survival [20]: >60 days; Cured/Infected [21]: 4; IC50 [11]: > 12.5 µM; IC50 [15]: 0.1 µM; Survival [30]: 35.25 days; IC50 [16]: 0.08 µM; IC50 ([16]; Trypanosoma brucei): 0.08 µM; Cured/Infected [31]: 1; Survival [32]: 13 days
Nc1nc(N)nc(N/N=C/c2cccc([N+](=O)[O-])c2)n1 | 52.9 | > 75 | 328 |  |  |  |  | 
N/N=C/c1ccc([N+](=O)[O-])o1 | 2.3 | 23.5 |  | 404 | 13.5 | 20 | Toxic | 
CN(C)c1nc(N/N=C/c2ccc([N+](=O)[O-])o2)nc(N(C)C)n1 | 0.003 | 0.2 | 0.38 | 129 | 0.3 | 18.7 | Toxic | Cured/Infected [33]: 0; Survival [23]: 7.25 days; Survival [34]: 12.8 days
Nc1nc(N)nc(N/N=C/c2ccco2)n1 | 12.9 | 16.5 | > 400 | 15.9 | 29.3 | > 400 | Toxic | 
